Measurements published in ChEMBL document CHEMBL1133586, “The cyclohexene ring system as a furanose mimic: synthesis and antiviral activity of both enantiomers of cyclohexenylguanine” (2000).
In brackets after ≈: the same amount, converted by molar mass. Several values for one entry are separate records, joined by “and”; a condition that tells them apart may be missing. Identical values can stand only once.

Experiments:
Human alphaherpesvirus 3 [1] = assay: (§1) Minimum inhibitory concentration was determined against VZV (OKA) in HEL cells; assay type: functional
Method in brief: (§2)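 HEL cell cultures were infected with 20 PFU of virus and incubated with varying compound concentrations. The value is the concentration reducing virus plaque formation by 50%, as the mean of two independent determinations.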

[2] = Selectivity index was determined against VZV (YS) in HEL cells; assay type: functional
Cytomegalovirus [3] = assay: Minimum inhibitory concentration was determined in CMV (AD169) in HEL cell; assay type: functional; conditions: Human betaherpesvirus 5; method in brief: as §2
[4] = Minimum inhibitory concentration was determined against HSV-2 (Lyons) in E6SM cell culture; assay type: functional, herpes simplex virus
Method in brief: (§3)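 Confluent E6SM cultures in microtiter trays were infected with 100 CCID50 of virus. After 1 h adsorption, residual virus was removed and cultures were incubated with varying compound concentrations. Cytopathicity was read once virus controls reached completion. The value is the concentration reducing virus-induced cytopathogenicity by 50%, as the mean of two independent determinations.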

Cytomegalovirus [5] = assay: Minimum inhibitory concentration was determined against CMV (Davis) in HEL cell; assay type: functional; conditions: Human betaherpesvirus 5; method in brief: as §2
[6] = Selectivity index was determined against VZV (TK-YS/R) in HEL cells; assay type: functional
Human alphaherpesvirus 3 [7] = assay: (§4) Minimum inhibitory concentration was determined against VZV (TK-YS/R) in HEL cells; assay type: functional; method in brief: as §2
Human alphaherpesvirus 3 [8] = assay: (§5) Minimum inhibitory concentration was determined against VZV (YS) in HEL cells; assay type: functional; method in brief: as §2
[9] = Minimum inhibitory concentration was determined against HSV-1 (KOS) in E6SM cell culture; assay type: functional, herpes simplex virus; method in brief: as §3
Human alphaherpesvirus 1 [10] = assay: (§6) Minimum inhibitory concentration was determined against HSV-1 (McIntyre) in E6SM cell culture; assay type: functional, herpes simplex virus; method in brief: as §3
[11] = Selectivity index was determined against CMV (AD 169) in HEL cells; assay type: functional
HeLa = assay: Cytotoxicity concentration required to microscopically detectable alteration of cell morphology in HeLa; assay type: functional, Homo sapiens
Method in brief: (§7)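 Cytotoxicity was scored as the minimum concentration giving a microscopically detectable change in normal cell morphology of E6SM, HeLa or Vero cell cultures.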

Cytomegalovirus [12] = assay: Minimum inhibitory concentration was determined in CMV (Davis) in HEL cell; assay type: functional; conditions: Human betaherpesvirus 5; method in brief: as §2
[13] = Minimum inhibitory concentration was determined against HSV-2 (G) in E6SM cell culture; assay type: functional, herpes simplex virus; method in brief: as §3
Cytomegalovirus [14] = assay: Minimum inhibitory concentration was determined against CMV (AD 169) in HEL cells; assay type: functional; conditions: Human betaherpesvirus 5; method in brief: as §2
[15] = Minimum inhibitory concentration was determined against HSV-2 (196) in E6SM cell culture; assay type: functional, herpes simplex virus; method in brief: as §3
[16] = Selectivity index was determined against HSV-2 (Lyons) in E6SM cell culture; assay type: functional
[17] = Selectivity index was determined againstHSV-2 (196) in E6SM cell culture; assay type: functional
Human alphaherpesvirus 1 [18] = assay: Minimum inhibitory concentration was determined against HSV-1 (F) in E6SM cell culture; assay type: functional, herpes simplex virus; method in brief: as §3
HEL [19] = assay: Cytotoxicity concentration required to reduce cell growth by 50% in HEL; assay type: functional, Homo sapiens
Method in brief: (§8)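 In HEL cells, cytotoxicity was measured as inhibition of normal cell growth, and the value is the concentration reducing cell growth by 50%.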

[20] = Selectivity index was determined in HSV-1 (KOS) in E6SM cell culture; assay type: functional
HEL [21] = assay: Cytotoxicity concentration required to inhibit the cell growth by 50% in HEL; assay type: functional, Homo sapiens; method in brief: as §8
[22] = Selectivity index was determined against CMV (Davis) in HEL cells; assay type: functional
Human alphaherpesvirus 3 [23] = assay: (§9) Minimum inhibitory concentration was determined against VZV (TK-07/1) in HEL cells; assay type: functional; method in brief: as §2
[24] = Selectivity index was determined against HSV-1 (F) in E6SM cell culture; assay type: functional
[25] = Minimum inhibitory concentration was determined against HSV-1 (TK-/TK+VMW1837) in E6SM cell culture; assay type: functional, herpes simplex virus; method in brief: as §3
[26] = Selectivity index was determined against HSV-1 (TK-/TK+VMW1837) in E6SM cell culture; assay type: functional
[27] = Selectivity index was determined against VZV (OKA) in HEL cells; assay type: functional
Human alphaherpesvirus 3 [28] = assay: as §4; assay type: functional; method in brief: as §2; remark: listed apart in the source
[29] = as §6; assay type: functional, herpes simplex virus; conditions: Human alphaherpesvirus 1; method in brief: as §3
Human alphaherpesvirus 3 [30] = assay: as §9
Human alphaherpesvirus 3 [31] = assay: as §4
Vero = assay: Cytotoxicity concentration required to microscopically detectable alteration of cell morphology in Vero; assay type: functional, Chlorocebus sabaeus; method in brief: as §7
[32] = Minimum inhibitory concentration was determined against HSV-1 (TK-KOS ACV) in E6SM cell culture; assay type: functional, herpes simplex virus; conditions: Human alphaherpesvirus 1; method in brief: as §3
Human alphaherpesvirus 3 [33] = assay: as §1
[34] = as §5; conditions: Human alphaherpesvirus 1
Human alphaherpesvirus 2 = assay: Minimum inhibitory concentration was determined against HSV-2 (G) in E6SM cell culture
E6SM = assay: Cytotoxicity concentration required to microscopically detectable alteration of cell morphology in E6SM; assay type: functional, Homo sapiens; method in brief: as §7
HEL [35] = assay: Cytotoxicity concentration required to microscopically detectable alteration of cell morphology HEL; assay type: functional, Homo sapiens
[36] = Minimum inhibitory concentration was determined against HSV-2 (G) in E6SM cell culture; conditions: Human alphaherpesvirus 2
Cytomegalovirus [37] = assay: Minimum inhibitory concentration was determined against CMV(AD169) in E6SM cell culture; assay type: functional; conditions: Human betaherpesvirus 5; method in brief: as §3
Cytomegalovirus [38] = assay: Minimum inhibitory concentration was determined against CMV(Davis) in E6SM cell culture; assay type: functional; conditions: Human betaherpesvirus 5; method in brief: as §3
Human alphaherpesvirus 1 [39] = assay: Minimum inhibitory concentration was determined against HSV-1 (TK-/TK+VMW1837) in E6SM cell culture
Human alphaherpesvirus 1 [40] = assay: Minimum inhibitory concentration was determined against HSV-1 (G) in E6SM cell culture; assay type: functional, herpes simplex virus; method in brief: as §3
[41] = Human alphaherpesvirus 1, read-out: MIC
[42] = Human alphaherpesvirus 3, read-out: MIC

In the case of `Nc1nc(O)c2ncn(C3C=CC(CO)C(O)C3)c2n1` (stereo not drawn), the MIC (Human alphaherpesvirus 3 [1]) is reported as 1.9 µg/mL and 0.64 µg/mL, the Selectivity index [2] is reported as >16 and >40 and the MIC (Cytomegalovirus [3]) is reported as 0.6 µg/mL (≈ 2.16 µM). For the same compound, the MIC [4] was 0.07 µg/mL (≈ 0.252 µM), the MIC (Cytomegalovirus [5]) was 1.7 µg/mL (≈ 6.13 µM) and the Selectivity index [6] was >3 and >7. The MIC (Human alphaherpesvirus 3 [7]) was 2.8 µg/mL (≈ 10.1 µM), the MIC (Human alphaherpesvirus 3 [8]) was 1.2 µg/mL and 0.49 µg/mL and the MIC [9] was 0.002 µg/mL (≈ 0.00721 µM). It also gave an MIC [9, 41] of 0.003 µg/mL (≈ 0.0108 µM), an MIC (Human alphaherpesvirus 1 [10]) of 0.004 µg/mL (≈ 0.0144 µM) and an MIC (Human alphaherpesvirus 1 [10]; [41]) of 0.004 µg/mL (≈ 0.0144 µM). The Selectivity index [11] was >13 and >30, the Cytotoxicity (HeLa) was 400 µg/mL and the MIC (Cytomegalovirus [12]) was 0.8 µg/mL (≈ 2.89 µM). For the same compound, the MIC [13] was 0.05 µg/mL (≈ 0.18 µM), the MIC [13, 41] was 0.07 µg/mL (≈ 0.252 µM) and the MIC (Cytomegalovirus [14]) was 1.5 µg/mL (≈ 5.41 µM). For the same compound, the MIC [15] was 0.07 µg/mL (≈ 0.252 µM), the MIC [15, 41] was 0.1 µg/mL (≈ 0.361 µM) and the Selectivity index [16] was >2.2 and >5. The Selectivity index [17] was > 160, the MIC (Human alphaherpesvirus 1 [18]) was 0.002 µg/mL (≈ 0.00721 µM) and the MIC (Human alphaherpesvirus 1 [18]; [41]) was 0.003 µg/mL (≈ 0.0108 µM). For the same compound, the Cytotoxicity (HEL [19]) was > 20 µg/mL, the Selectivity index [20] was > 5000 and the Cytotoxicity (HEL [21]) was > 20 µg/mL. The Selectivity index [22] was >12 and >25, the MIC (Human alphaherpesvirus 3 [23]) was 5.8 µg/mL and 2.1 µg/mL and the Selectivity index [24] was >5 and >2. The MIC [25] was 0.01 µg/mL (≈ 0.0361 µM), the MIC [25, 41] was 0.01 µg/mL (≈ 0.0361 µM) and the Selectivity index [26] was >1.6 and >4. For the same compound, the Selectivity index [27] was >10 and >30 and the MIC (Human alphaherpesvirus 3 [28]) was 6.8 µg/mL (≈ 24.5 µM).

`Nc1nc2c(ncn2COCCO)c(=O)[nH]1` [ACYCLOVIR] showed an MIC [4] of 0.02 µg/mL (≈ 0.0888 µM), an MIC [9, 41] of 0.01 µg/mL (≈ 0.0444 µM) and an MIC [29] of 0.005 µg/mL (≈ 0.0222 µM). The MIC (Human alphaherpesvirus 3 [30]) was 13 µg/mL (≈ 57.7 µM), the MIC (Human alphaherpesvirus 3 [31]) was 28 µg/mL (≈ 124 µM) and the MIC ([15]; Human alphaherpesvirus 2) was 0.02 µg/mL (≈ 0.0888 µM). For the same compound, the Cytotoxicity (Vero) was > 400 µg/mL, the MIC [32] was 9.6 µg/mL (≈ 42.6 µM) and the MIC (Human alphaherpesvirus 1 [18]; [41]) was 0.003 µg/mL (≈ 0.0133 µM). The MIC (Human alphaherpesvirus 3 [33]) was 0.8 µg/mL (≈ 3.55 µM), the MIC [34] was 1.1 µg/mL (≈ 4.88 µM) and the MIC (Human alphaherpesvirus 2) was 0.02 µg/mL (≈ 0.0888 µM). For the same compound, the Cytotoxicity (E6SM) was > 50 µg/mL and the MIC ([25]; Human alphaherpesvirus 1) was 0.07 µg/mL (≈ 0.311 µM).

With `O=c1[nH]c(=O)n([C@H]2C[C@H](O)[C@@H](CO)O2)cc1/C=C/Br` [BRIVUDINE] the MIC (Human alphaherpesvirus 3 [1]; [42]) was 0.003 µg/mL (≈ 0.00901 µM), the Cytotoxicity (HEL [35]) was > 200 µg/mL and the MIC [4] was > 80 µg/mL. The MIC (Human alphaherpesvirus 3 [7]) was > 50 µg/mL, the MIC (Human alphaherpesvirus 3 [8]; [42]) was 0.03 µg/mL (≈ 0.0901 µM) and the MIC [9, 41] was 0.001 µg/mL (≈ 0.003 µM). The MIC (Human alphaherpesvirus 1 [10]; [41]) was 0.001 µg/mL (≈ 0.003 µM), the Cytotoxicity (HeLa) was > 400 µg/mL and the MIC [15, 41] was > 80 µg/mL. The Cytotoxicity (Vero) was > 400 µg/mL, the MIC [32] was > 80 µg/mL and the MIC (Human alphaherpesvirus 1 [18]; [41]) was 0.001 µg/mL (≈ 0.003 µM). The Cytotoxicity (HEL [19]) was > 50 µg/mL, the MIC (Human alphaherpesvirus 3 [23]; [42]) was > 20 µg/mL and the Cytotoxicity (E6SM) was > 400 µg/mL. For the same compound, the MIC [25, 41] was > 80 µg/mL and the MIC [36] was > 80 µg/mL.

With `Nc1ccn(C[C@@H](CO)OCP(=O)(O)O)c(=O)n1.O.O` [CIDOFOVIR] the Cytotoxicity (HEL [35]) was > 50 µg/mL, the MIC (Cytomegalovirus [37]) was 0.08 µg/mL and the MIC (Cytomegalovirus [38]) was 0.2 µg/mL. The Cytotoxicity (E6SM) was > 50 µg/mL.

In the case of `Nc1nc2c(ncn2COC(CO)CO)c(=O)[nH]1` [GANCICLOVIR], the MIC (Human alphaherpesvirus 1 [39]) is reported as 0.01 µg/mL (≈ 0.0392 µM), the Cytotoxicity (HEL [35]) is reported as > 50 µg/mL and the MIC [4] is reported as 0.001 µg/mL (≈ 0.00392 µM). For the same compound, the MIC [9, 41] was 0.001 µg/mL (≈ 0.00392 µM), the MIC [29] was 0.001 µg/mL (≈ 0.00392 µM) and the MIC (Cytomegalovirus [37]) was 0.6 µg/mL (≈ 2.35 µM). For the same compound, the MIC ([15]; Human alphaherpesvirus 2) was 0.001 µg/mL (≈ 0.00392 µM), the MIC (Cytomegalovirus [38]) was 0.8 µg/mL (≈ 3.13 µM) and the Cytotoxicity (Vero) was > 100 µg/mL. It also gave an MIC [32] of 0.48 µg/mL (≈ 1.88 µM), an MIC (Human alphaherpesvirus 1 [18]; [41]) of 0.001 µg/mL (≈ 0.00392 µM) and an MIC (Human alphaherpesvirus 1 [40]) of 0.002 µg/mL (≈ 0.00784 µM). The Cytotoxicity (E6SM) was > 50 µg/mL.
